Experimental data of several laboratories.
Protocols differ between the studies behind these lines.
Target: NT-3 growth factor receptor (NTRK3, Homo sapiens, UniProt Q16288)

`COc1cc2c(Nc3ccc(Br)cc3F)ncnc2cc1OCC1CCN(C)CC1` gave a remaining signal of 72.2% (cell-free assay; 0.5 µM).
`O=C(Nc1cccc(Cl)c1)Nc1cccc(C(=O)Nc2ccc3[nH]ncc3c2)c1` gave an inhibition of 19.7% (enzyme activity, inhibitor, FRET; 1 µM).
The activity vs control of `Cc1ccc(C(=O)NCc2ccsc2)cc1C#Cc1cn(C(C)C)c2ncnc(N)c12` is reported as 29% (enzyme activity, inhibitor; 1 µM).
`O=C(Nc1cccc(C(=O)Nc2ccc3[nH]ncc3c2)c1)Nc1ccccc1C(F)(F)F` gave an inhibition of 23.7% (enzyme activity, inhibitor, FRET; 1 µM).
For `Cc1ccc(NC(=O)c2ccc(C)c(C(F)(F)F)c2)cc1C#Cc1nn(C2CCC(O)CC2)c2ncnc(N)c12` (stereo not shown), the remaining signal was 17% (cell-free assay; 10 µM).
`Cc1c[nH]c2nccc(Oc3c(F)cc(Nc4cc(Cl)nc(N)n4)cc3F)c12` gave a remaining binding of 86% (cell-free assay, competition with immobilised ligand; 0.1 µM).
The inhibition of `O=C(Nc1cccc(F)c1)Nc1cccc(C(=O)Nc2ccc3[nH]ncc3c2)c1` is reported as 17% (enzyme activity, inhibitor, FRET; 1 µM).
For `Clc1ccc(Nc2nnc(Cc3ccncc3)c3ccccc23)cc1`, the remaining signal was 92.7% (cell-free assay; 0.5 µM).
For `Cc1c(C(=O)O)cc(-c2ccc(C3CCNCC3)cc2)c2ccc(-c3ccc(C(F)(F)F)cc3)cc12`, the remaining binding was 100% (cell-free assay, competition with immobilised ligand; 1 µM).
With `O=C(Nc1ccc(Cl)cc1)Nc1cccc(C(=O)Nc2ccc3[nH]ncc3c2)c1` the inhibition was 15.4% (enzyme activity, inhibitor, FRET; 1 µM).
The remaining activity of `O=C(Nc1cnn(-c2csc(C(=O)NC3COC3)c2)c1)Nc1c(F)cccc1Cl` is reported as 38.6% (enzyme activity, inhibitor; 5 µM).
`CCCCN(CCCC)C(=O)CN1C[C@H](c2cc(OC)c3c(c2)OCO3)[C@@H](C(=O)O)[C@@H]1CC(C)(C)CCC` gave a remaining binding of 50.5% (cell-free assay, competition with immobilised ligand; 1 µM).
With `Cc1sc(C(=O)NC2COC2)cc1-n1cc(NC(=O)Nc2c(F)cccc2Cl)cn1` the remaining activity was 86% (enzyme activity, inhibitor; 10 µM).
For `N#CC1(c2ccccn2)CCN(Cc2cc(C(=O)N3CCCC3)c(=O)n3ccccc23)CC1`, the remaining binding was 100% (cell-free assay, competition with immobilised ligand; 1 µM).
For `Cc1cc(NC(=O)c2cccc3cc(-c4cccc5[nH]nc(N)c45)ccc23)ccc1F`, the activity vs control was 90% (enzyme activity, inhibitor; 0.1 µM).
`NS(=O)(=O)c1cc(NC(=O)Cc2ccccc2)ccc1Oc1cccc(Cl)c1` has a remaining binding of 87% (cell-free assay, competition with immobilised ligand; 1 µM).
`O=C(Nc1cccc(C(=O)Nc2ccc3[nH]ncc3c2)c1)Nc1ccccc1Cl` has an inhibition of 27.4% (enzyme activity, inhibitor, FRET; 1 µM).
The remaining signal of `O=C1Nc2ccc(Cl)cc2C1=Cc1cc(Cl)c(O)c(Cl)c1` is reported as 44.8% (cell-free assay; 0.5 µM).
With `CN(C)c1ncnc(-c2ccc3nc(Nc4cc(CN5CCN(C(=O)CC(F)(F)F)CC5)ccn4)[nH]c3c2)c1Cl` the remaining binding was 61% (cell-free assay, competition with immobilised ligand; 1 µM).
With `O=C(Nc1ccc(C(F)(F)F)cc1)Nc1cccc(C(=O)Nc2ccc3[nH]nc(-c4ccccc4)c3c2)c1` the inhibition was 12.9% (enzyme activity, inhibitor, FRET; 1 µM).
The remaining signal of `C[C@@H]1CCN(C(=O)CC#N)C[C@@H]1N(C)c1ncnc2[nH]ccc12` is reported as 90% (cell-free assay; 0.5 µM).
`O=C(Nc1cccc(C(=O)Nc2ccc3[nH]ncc3c2)c1)Nc1cccc(C(F)(F)F)c1` has an inhibition of 26.6% (enzyme activity, inhibitor, FRET; 1 µM).
`CC(C)(C)c1nc2c(s1)c1nc(N)ncc1c1ccc(NS(=O)(=O)c3c(F)cccc3F)c(F)c12` has a remaining activity of 82% (enzyme activity, inhibitor, radiometric; 1 µM).
With `Cc1noc([C@H]2C[C@@H](c3ccc(C(F)(F)F)cc3)CN(C(=O)N3CCS(=O)(=O)C3)C2)n1` the remaining binding was 100% (cell-free assay, competition with immobilised ligand; 1 µM).
For `O=C(Nc1ccc2[nH]ncc2c1)c1cccc(NC(=S)Nc2ccc(F)cc2F)c1`, the inhibition was 12.5% (enzyme activity, inhibitor, FRET; 1 µM).
